# Only some compounds are listed: those with a hit (about 2.2% of all), similar ones and a draw of the others.
# Scp1 inh – Scp-1 (human) phosphatase inhibition. Q9GZU7. inhibition, % at 20 µM. 0.88% of 340,000 active. Recombinant Scp1, phosphopeptide, malachite green phosphate absorbance. AID 493091;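 active means inhibition above about 50% at 20 µM, limit read from the data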;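 further: plate controls were DMSO wells with enzyme for no effect and wells lacking enzyme for full effect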
#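 Times: enzyme reaction 45 min at room temperature, colour 5 min, stabilisation 30 min. Material: SCP-1 catalytic fragment, aa 76-261. Medium: Acidic Tris acetate buffer with magnesium and detergent. Signal: colorimetric free-phosphate detection, absorbance 630 nm. Read-out basis: % inhibition of SCP-1 phosphate liberation. Reagent: Phosphorylated 17-residue peptide substrate.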
# GRK2 aptamer HTS – inhibitors of human GRK2 displacing RNA aptamer; P25098; bead flow cytometry, FAM-aptamer displacement from GRK2; inhibition of aptamer binding, % at 10 µM; 0.59% of 330,000 active; AID 488847;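 active means inhibition of aptamer binding above 40%, roughly 3 SD of noise, on plates passing a quality check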;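 further: median bead fluorescence of bound FAM aptamer so fluorescent compounds give negative values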
# Target sequence (P25098 whole entry, looked up): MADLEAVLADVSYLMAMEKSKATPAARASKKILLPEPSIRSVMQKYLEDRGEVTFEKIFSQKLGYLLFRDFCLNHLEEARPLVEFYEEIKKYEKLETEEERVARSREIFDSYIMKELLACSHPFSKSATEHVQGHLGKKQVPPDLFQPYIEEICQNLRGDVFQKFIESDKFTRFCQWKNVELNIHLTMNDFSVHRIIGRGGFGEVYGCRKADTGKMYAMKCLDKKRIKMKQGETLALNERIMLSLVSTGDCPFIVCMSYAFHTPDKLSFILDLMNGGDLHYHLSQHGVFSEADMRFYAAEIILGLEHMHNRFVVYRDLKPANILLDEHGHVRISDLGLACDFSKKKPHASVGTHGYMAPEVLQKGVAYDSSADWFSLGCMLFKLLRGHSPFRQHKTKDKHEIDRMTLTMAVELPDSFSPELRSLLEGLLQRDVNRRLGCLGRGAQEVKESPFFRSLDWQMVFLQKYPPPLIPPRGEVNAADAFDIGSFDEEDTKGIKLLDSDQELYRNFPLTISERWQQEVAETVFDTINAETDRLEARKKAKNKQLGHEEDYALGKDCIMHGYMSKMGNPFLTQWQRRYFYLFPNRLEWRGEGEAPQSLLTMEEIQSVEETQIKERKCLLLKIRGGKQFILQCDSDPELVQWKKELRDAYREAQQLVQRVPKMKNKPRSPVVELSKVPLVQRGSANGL
# STEP block – blocks human striatal-enriched tyrosine phosphatase; P54829; recombinant STEP, OMFP fluorogenic substrate, fluorescence; inhibition, % at 20 µM; 0.25% of 360,000 active; AID 588621;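 active means inhibition at 20 µM, scaled per plate between control wells, above about 37%, limit read from the data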;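 further: 0% = DMSO with enzyme and substrate and 100% = substrate only without enzyme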
#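 Assay system: isolated STEP enzyme. Buffer or medium: pH 6.0 Bis-Tris with DTT and Tween 20. Also added: fluorogenic phosphatase substrate OMFP at 25 µM final. Dosing: 20 µM, 1% DMSO. Timing: 20 min reaction, room temperature, in the dark. Measured by: fluorescence intensity, excitation 480 nm, emission 540 nm. Evaluation: normalized % inhibition.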
# LMPTP inh – LMPTP (human) inhibition. inhibition, % at 20 µM. recombinant LMPTP-A, OMFP fluorogenic substrate, fluorescence intensity. P24666. 0.22% of 360,000 active;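 active means compounds that cut the enzyme signal by at least half of the control window in the single-dose screen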;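 further: plate controls were DMSO wells with enzyme plus substrate for no effect and substrate without enzyme for full effect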
#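 Test system: LMPTP-A phosphatase enzyme. Amount: LMPTP-A at 0.625 nM final in the reaction. Reagent: OMFP substrate, 400 µM final. Times: 50 min at room temperature. Signal: endpoint fluorescence intensity from OMFP dephosphorylation. Read-out basis: % inhibition. Benchmarks: no-enzyme and uninhibited controls.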
# SUMO1 PPI mod – SUMO1-SIM interaction modulation; 0.33% of 360,000 active; AID 602429; SUMO1 binding to a labelled peptide, TR-FRET, 1 h; inhibition, % at 20 µM; P63165; in the data active means inhibition above about 37%
# Target sequence (P63165 whole entry, looked up): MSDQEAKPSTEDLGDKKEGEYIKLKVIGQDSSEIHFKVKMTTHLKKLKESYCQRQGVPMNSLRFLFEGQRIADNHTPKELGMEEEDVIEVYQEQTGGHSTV
# DNMT1 block – inhibitors of human DNMT1. P26358. DNMT1 molecular beacon, Hinp1I cleavage, fluorescence. inhibition (reported as % activation of signal), % at 10 µM. 0.83% of 360,000 active. AID 588458; in the data active means inhibition above about 50%
# Scp-1 conf – Scp-1 (human) inhibition, single-dose confirmed; shares compounds with Scp1 inh; recombinant SCP-1 catalytic domain, phosphate release, malachite green absorbance; inhibition, % at 20 µM; 61% of 2,500 active; AID 540281;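 further: plate controls were DMSO with enzyme for no effect and buffer wells lacking enzyme for full effect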
# Scp-1 MG ctr – colorimetric interference in Scp-1 counter-screen | shares compounds with Scp1 inh | Colorimetric interference counterscreen, malachite green absorbance 630 nm | apparent inhibition (interference), % at 20 µM | 2,500 tested, under 10 active;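 further: compounds added after enzyme reaction finished so only phosphate colour detection is probed; plate controls were DMSO wells with completed Scp-1 reaction for no effect and substrate wells lacking enzyme for full effect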
# Scp1 DSF – Scp-1 (human) binding by thermal shift; shares compounds with Scp1 inh; Recombinant SCP1, Sypro Orange thermal shift Tm; thermal shift relative to vanadate control, % at 40 µM; 25% of 1,500 active;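 active means substances whose mean melting-temperature shift, as a percentage of the reference inhibitor's shift, reaches about 5.3%, limit read from the data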;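 further: 0% = Tm of DMSO wells and 100% = Tm with sodium orthovanadate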
# Beacon interf DR – counter-screen for DNMT1 inhibitors: spectral interference, dose response; shares compounds with DNMT1 block; molecular beacon fluorescence; IC50, µM; 200 tested, under 10 active; call rule not given here
# DNMT1 confirm – DNMT1 inhibition confirmation, single concentration | shares compounds with DNMT1 block | DNMT1 molecular beacon HinP1I cleavage, fluorescence | inhibition, % at 10 µM | 8% of 2,300 active;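 active means average inhibition of at least 30% in the single-concentration confirmation test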
# Beacon interf – shows spectral interference in the DNMT1 beacon assay; shares compounds with DNMT1 block; DNMT1 molecular beacon spectral interference counterscreen, fluorescence 485/520; activation (fluorescence interference), % at 10 µM; 1% of 2,300 active; AID 602387;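 active means activation of at least 30% at 10 µM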;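 further: DNMT1 catalytic domain with a HinP1I cleavage step and a FAM/dabcyl DNA beacon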
# Active calls of the source: *; . = not tested or not shown.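 How the source made its calls, unless noted: active means inhibition of at least 30% at 20 µM; inactive means the rest.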
SMILES,Scp1 inh,GRK2 aptamer HTS,STEP block,LMPTP inh,SUMO1 PPI mod,DNMT1 block,Scp-1 conf,Scp-1 MG ctr,Scp1 DSF,DNMT1 confirm,Beacon interf,others
CC(C)(C)C(=O)OC/C(N)=N/OC(=O)c1ccc(Cl)cc1,0.4,3.0,3.9,-0.5,8.4,1.2,.,.,.,.,.,
Cc1cc(OC(C)C(=O)NC2CC(C)(C)NC(C)(C)C2)c2c(C)c(C)c(=O)oc2c1 (stereo not drawn),.,.,0.5,-1.5,-4.1,2.4,.,.,.,.,.,
O=C(COc1cccnc1[N+](=O)[O-])Nc1ncc(Cl)cc1Cl,62.2*,12.0,1.3,10.1,15.2,82.7*,62.6*,-13.1,10.0*,3.5,-2.2,
O=C1CC(=O)N(C2CCCCC2)C(=O)N1c1ccccc1S(=O)(=O)Oc1ccccc1,.,.,-1.3,-0.2,3.3,-10.5,.,.,.,.,.,
O=c1ccc(-c2nc3ccccc3n2C(CCc2ccccc2)c2nc3ccccc3[nH]2)c[nH]1 (stereo not drawn),.,.,.,0.6,1.3,.,.,.,.,.,.,
COCCNC(=O)C1(C)CCCN(C(=O)c2c(F)ccc(C)c2F)C1 (stereo not drawn),.,.,0.0,-0.4,2.8,1.9,.,.,.,.,.,
CN(CC(=O)NC(=O)NCc1ccco1)Cc1nc2ccccc2c(=O)[nH]1,86.5*,18.0,-0.5,0.2,2.5,70.1*,73.0*,-6.8,-3.9,3.7,2.5,
Cc1c(-c2ccc(Br)cc2)nc2ccccn12,0.1,4.0,0.1,1.8,0.1,-0.7,.,.,.,.,.,
C[C@@H]1COc2cc(N3CCC[C@@H]3CO)ccc2S(=O)(=O)N1,.,.,.,-1.1,5.3,.,.,.,.,.,.,
Cc1cc(C(=O)O)ccc1-c1ccc(/C=C2\NC(=O)N(Cc3ccc(F)cc3)C2=O)o1,72.6*,0.0,9.1,9.1,28.7,64.0*,65.1*,-6.2,9.4*,20.3,-0.3,
Cc1ccc(CN2C(=O)N/C(=C\c3cccn3-c3cccc(C(=O)O)c3)C2=O)cc1,64.1*,23.0,5.3,3.6,-9.9,90.7*,57.2*,-19.9,0.4,9.4,-2.0,
CC(C)C[C@H]1CNC(=O)C(=O)N1C[C@@H]1CCCN1C[C@H](Cc1ccccc1)N1C[C@H](Cc2ccccc2)N(CCc2ccccc2)C(=O)C1=O,.,.,.,1.2,4.0,.,.,.,.,.,.,
COCc1cc(C)n(CC(=O)N/N=C/c2ccc(-c3ccc(Cl)c(C(=O)O)c3)o2)c(=O)c1C#N,66.3*,29.0,2.9,-1.2,15.3,57.6*,63.2*,-12.9,4.7,4.8,-2.0,
CCC(C(=O)NC(C)(C)C)n1c(-c2ccc3c(c2)OCO3)nc2ccccc21 (stereo not drawn),.,.,.,0.2,0.8,.,.,.,.,.,.,
CC(=O)c1ccc(NC(=O)CN2C(=O)COc3ccc(S(=O)(=O)N4CCCC4)cc32)cc1,69.5*,0.0,-1.6,-1.0,3.0,3.1,47.0*,-7.6,11.9*,.,.,
COC(=O)c1ccc(N2NC(=O)/C(=C/c3ccc(OC)c(OC)c3)C2=O)cc1,13.9,0.0,25.3,19.3,10.0,-0.7,.,.,.,.,.,
CS(=O)(=O)Nc1cccc(-c2cc(NC=O)c3ncc(-c4ccc(F)c(Cl)c4)n3c2)c1,.,.,0.4,1.8,0.1,-13.6,.,.,.,.,.,
Cc1ccc(C)c(NC(=O)C2CCCN2S(=O)(=O)c2ccc3c(c2)n(C)c(=O)c(=O)n3C)c1 (stereo not drawn),-6.6,0.0,-0.1,-1.0,6.6,4.6,-6.2,-10.1,.,.,.,
CCOC(=O)N1CCC(NC(=O)c2cccc3c2C(=O)N(c2ccc(OC)cc2)C3)CC1,51.7*,3.0,4.2,2.9,8.1,30.0,49.2*,-9.8,2.6,.,.,
Cc1nc2c(c(=O)n1CCC1=CCCCC1)c1nc3ccccc3nc1n2/N=C/c1ccco1,58.1*,4.0,4.3,31.5,26.1,76.0*,40.6*,-9.3,6.1*,0.7,-0.7,
CN(CCOC(=O)/C=C/c1ccco1)Cc1ccccc1,65.6*,0.0,3.0,0.3,0.5,78.0*,52.9*,-8.2,1.2,9.0,-2.9,
COc1cccc(CNC(=O)c2cc(S(=O)(=O)N3CCCCC3)c[nH]2)c1,-6.6,1.0,-1.3,-0.5,1.2,3.8,.,.,.,.,.,
O=C1Nc2ccc(S(=O)(=O)NCc3ccccn3)c3cccc1c23,86.1*,.,16.4,13.0,-8.9,53.6*,61.0*,-6.0,-8.3,1.5,4.2,
COc1ccc(C(=O)OCC(=O)c2c(N)n(C)c(=O)n(C)c2=O)c(OC)c1OC,-1.4,0.0,-1.2,-1.1,2.5,-1.3,.,.,.,.,.,
O=C1C2C(C(=O)N1/N=C/c1cc([N+](=O)[O-])c(O)cc1O)C1C=CC2C12CC2 (stereo not drawn),64.2*,27.0,11.9,16.6,11.8,82.9*,64.5*,-2.7,5.9*,7.3,-1.2,
SMILES,Scp1 inh,GRK2 aptamer HTS,STEP block,LMPTP inh,SUMO1 PPI mod,DNMT1 block,Scp-1 conf,Scp-1 MG ctr,Scp1 DSF,DNMT1 confirm,Beacon interf,others
CC1(C(=O)NNC(=O)c2ccc([N+](=O)[O-])cc2)CC1(Br)Br (stereo not drawn),3.5,0.0,-0.4,-2.3,-36.2,0.8,.,.,.,.,.,
O=C(Cn1c(=O)n(Cc2ccco2)c(=O)c2c3c(sc21)CCCCC3)Nc1ccccc1,74.2*,2.0,5.4,21.1,13.9,93.2*,43.7*,-28.8,7.9*,13.1,2.3,
COc1ccc(Cn2c(-c3ccco3)nc3oc4cc(OC)ccc4c(=O)c3c2=O)cc1,79.4*,12.0,8.6,32.5,16.1,61.3*,67.8*,-10.4,-1.7,14.9,-5.7,
CCc1nc2ccc(C(=O)N3CCN(C(=O)c4ccco4)CC3)cn2c1N(CCC(C)C)CCN(C)C,.,.,-0.5,0.3,1.1,-1.6,.,.,.,.,.,
O=C(COC(=O)c1cccs1)NCc1ccco1,96.8*,16.0,3.1,3.8,5.4,72.8*,63.9*,-17.0,4.6,3.2,6.6,
Cc1ccc(C)c(S(=O)(=O)Nc2ccc3oc(C)c(C(=O)O)c3c2)c1,70.5*,28.0,63.9*,23.3,50.7*,82.6*,64.5*,-13.4,12.4*,15.7,-1.0,

# Screening results deposited in PubChem BioAssay by several laboratories.
